Experimental data as given in paper PMC5564211 (European journal of medicinal chemistry, 2017).

Assays:
α1-adrenoceptors = assay: [3H]prazosin binding displacement; set-up: species or system mouse; details: [3H]prazosin displacement; for IC50: values as rounded in text
Summary of the method: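 Competition binding against 1.5 nM [³H]prazosin in mouse hippocampal homogenate, with test compound added over a range of concentrations to build concentration–effect displacement curves. IC50 is derived by non-linear regression curve fitting. Each ligand's fitted curve is compared statistically with reference-ligand curves.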

mouse [1] = assay: Locomotor activity assay; type: in vivo; details: mice; for effect on locomotion compared with the same dose of D-22: 1 mg/kg ip, one-way ANOVA, Dunnett's test
mouse [2] = assay: Antidepressant-like activity assay; type: in vivo; details: mice, TST, given alone without SSRI
Summary of the method: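 Mice given test compound were scored for immobility time in the tail suspension test. A saline-treated group served as control. Groups were compared with saline by one-way ANOVA with Dunnett's post-hoc test, with significance set at P < 0.05.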

mouse [3] = details: mice, previously published studies; cited from earlier work

Row | Compound | independent antidepressant-like activity (reduction in immobility time) (mouse [2]) | IC50 (α1-adrenoceptors) | also measured
1 | C[C@]12C[C@H](O)[C@H]3[C@@H](CCC4=CC(=O)CC[C@@]43C)[C@@H]1CC[C@@H]2C(=O)CO [Corticosterone, corticosterone, reference compound] |  |  | inhibition at adrenoceptors (α1-adrenoceptors): weak inhibitor
2 | CCN1/C(=C/c2ccc3ccccc3[n+]2CC)C=Cc2ccccc21.[I-] [D-22, decynium-22, reference compound] | none of the analogues, including D-22, displayed antidepressant-like activity |  | effect on locomotor activity (mouse [1]; 0.1 mg/kg ip, p=0.44): not at 0.1 mg/kg; effect on locomotor activity (mouse [1]; 1.0 mg/kg ip, cumulative beam breaks 60 to 120 minutes following injection): completely suppressed locomotor activity; effect on immobility time (mouse [3]): without effect on immobility time unless paired with an SSRI
3 | CCOc1ccccc1OCCN[C@H](C)Cc1ccc(OC)c(S(N)(=O)=O)c1 [Tamsulosin, tamsulosin, reference compound] |  | ~2 nM | 
4 | CN1/C(=C\c2cc[n+](C)c3ccccc23)C=Cc2ccccc21.O=C([O-])C(F)(F)F [analogue 1, 1,1′-Dimethyl-2,4′-cyanine trifluoroacetate] | do not impart independent antidepressant-like activity |  | 
5 | CC(C)[n+]1ccc(/C=C2/C=Cc3ccccc3N2C)c2ccccc21.O=C([O-])C(F)(F)F [analogue 2, 1-Methyl-1′-isopropyl-2,4′-cyanine trifluoroacetate] | do not impart independent antidepressant-like activity | ~1000 nM | 
6 | CCN1/C(=C/c2ccc3cc(Cl)ccc3[n+]2CC)C=Cc2ccccc21.[I-] [analogue 6, (E)-6-Chloro-1-ethyl-2-((1-ethylquinolin-2(1H)-ylidene)methyl)quinolinium iodide] | impart independent antidepressant-like activity | 500 nM | effect on locomotion compared with the same dose of D-22 (mouse [1]): affected locomotion significantly less than D-22
7 | (E)-1-Ethyl-2-((1-ethylquinolin-2(1H)-ylidene)methyl)-6-fluoro-4a,8a-dihydro quinolinium iodide [analogue 5] | impart independent antidepressant-like activity | 300 nM | 
8 | (E)-1-Ethyl-2-((1-ethylquinolin-2(1H)-ylidene)methyl)-6-iodo-4a,8a-dihydro-quinolinium iodide [analogue 7] | do not impart independent antidepressant-like activity | 700 nM | effect on locomotion compared with the same dose of D-22 (mouse [1]): affected locomotion significantly less than D-22
